# Results of several laboratories.
# Compare with care: the assays were run in different laboratories.
# HTR1E: 5-hydroxytryptamine receptor 1E (HTR1E, Homo sapiens, UniProt P28566)
# BACE1: Beta-secretase 1 (BACE1, Homo sapiens, UniProt P56817)
Compound,target,assay,quantity,value
O=C(O)C(F)(F)C(F)(F)C(F)(F)C(F)(F)C(F)(F)C(F)(F)C(F)(F)F,"Aldo-keto reductase family 1 member C4 (AKR1C4, Homo sapiens, UniProt P17516)","enzyme activity, inhibitor",IC50,≥ 50 µM
CC(N)Cc1c[nH]c2ccc(OCc3cccs3)cc12 (stereo not drawn),HTR1E,"G protein activation, agonist, BRET",EC50,3.99 µM
CC[C@H](C)[C@H](NC(=O)[C@H](CO)NC(=O)CNC(=O)[C@@H](NC(=O)[C@@H](NC(=O)[C@@H](NC(=O)CN)[C@@H](C)O)C(C)C)[C@@H](C)O)C(=O)N[C@@H](CC(C)C)C(=O)N[C@H](C(=O)N1CCC[C@H]1C(=O)N[C@H](C(=O)N[C@@H](CC(=O)O)C(=O)N[C@@H](Cc1ccc(O)cc1)C(=O)NCC(=O)N[C@H]1CSSC[C@@H](C(=O)N[C@@H](CO)C(=O)N[C@H](C(=O)N[C@@H](C)C(=O)N[C@@H](CCSC)C(=O)N[C@@H](Cc2ccc(O)cc2)C(=O)NCC(=O)NCC(=O)N[C@H](C(=O)N[C@H](C(=O)N[C@@H](CC(=O)O)C(=O)N2CCC[C@H]2C(=O)N[C@H](C(=O)N[C@@H](CCCNC(=N)N)C(=O)N[C@@H](Cc2ccccc2)C(=O)N2CCC[C@H]2C(=O)N[C@@H](CC(N)=O)C(=O)N[C@@H](C)C(=O)N[C@@H](Cc2c[nH]c3ccccc23)C(=O)N[C@@H](CCCNC(=N)N)C(=O)N[C@@H](CCC(=O)O)C(=O)N[C@@H](CC(C)C)C(=O)O)[C@@H](C)CC)[C@@H](C)CC)C(C)C)C(C)C)NC(=O)[C@H](CC(C)C)NC(=O)[C@H](Cc2ccccc2)NC(=O)[C@@H]2CCCN2C(=O)[C@H](CC(N)=O)NC(=O)[C@H](Cc2ccccc2)NC1=O)[C@@H](C)CC)[C@@H](C)O,"Neutrophil elastase (ELANE, Homo sapiens, UniProt P08246)","enzyme activity, inhibitor",IC50,> 100 µM
C=CC(=O)N[C@H]1C=C(C)c2c(-c3cnc4ccccc4c3)c3c(N)ncnc3n2C1,"Epidermal growth factor receptor (EGFR, Homo sapiens, UniProt P00533, L858R/T790M)","enzyme activity, inhibitor",IC50,0.0011 µM
Cn1cc(-c2cc(C(=O)NN=Cc3cccc([N+](=O)[O-])c3)no2)c2ccccc21,BACE1,"enzyme activity, inhibitor, FRET",IC50,> 100 µM
CCN(CC)C(=O)N[C@H]1C[C@@H]2c3cccc4[nH]cc(c34)C[C@H]2N(C)C1,HTR1E,"G protein activation, agonist, BRET",EC50,1.81 µM
CNC(=O)c1ccc(-c2cnn3ccc(C(=O)N(C)c4ccc(Cl)c(C(=O)OC)c4)cc23)cc1,"Wee1-like protein kinase (WEE1, Homo sapiens, UniProt P30291)","enzyme activity, inhibitor",IC50,> 30 µM
c1ccc(-c2nnc(CN3CCN(c4ccccc4)CC3)o2)cc1,BACE1,"enzyme activity, inhibitor, FRET",IC50,4.79 µM
COC(=O)c1cc(N(C)C(=O)c2ccn3ncc(-c4ccc(C(=O)O)cc4)c3c2)ccc1Cl,"Epidermal growth factor receptor (EGFR, Homo sapiens, UniProt P00533)","enzyme activity, inhibitor",IC50,> 30 µM
COc1cccc(C=NNC(=O)c2cc(-c3cn(C)c4ccccc34)on2)c1OC,BACE1,"enzyme activity, inhibitor, FRET",IC50,8.28 µM
CNC(=O)c1ccc(-c2cnn3ccc(C(=O)N(C)c4ccc(Cl)c(C(=O)O)c4)cc23)cc1,"Non-receptor tyrosine-protein kinase TYK2 (TYK2, Homo sapiens, UniProt P29597)","enzyme activity, inhibitor",IC50,> 30 µM
Cc1c2oc3c(C)ccc(C(=O)N[C@@H]4C(=O)N[C@H](C(C)C)C(=O)N5CCC[C@H]5C(=O)N(C)CC(=O)N(C)[C@@H](C(C)C)C(=O)O[C@@H]4C)c3nc-2c(C(=O)N[C@@H]2C(=O)N[C@H](C(C)C)C(=O)N3CCC[C@H]3C(=O)N(C)CC(=O)N(C)[C@@H](C(C)C)C(=O)O[C@@H]2C)c(N)c1=O,"Palmitoyl-protein thioesterase 1 (Homo sapiens, UniProt P50897)","binding, MST",Kd,0.235 µM
